# Results of several laboratories.
# Target: RAC-gamma serine/threonine-protein kinase (AKT3, Homo sapiens, UniProt Q9Y243)
SMILES,assay,conditions,remaining binding
NS(=O)(=O)c1cc(NC(=O)C2(c3ccccc3Cl)CC2)ccc1Oc1cccc(Cl)c1,"cell-free assay, competition with immobilised ligand",1 µM,79%
O=C(c1ccc(Nc2nccc(-c3cc4ccccc4s3)n2)cc1)N1CCC(N2CCCC2)CC1,"binding, competition with immobilised ligand",1 µM,100%
FC(F)(F)Oc1cccc(-c2cnc3ccc(-c4ccncc4)nn23)c1,"cell-free assay, competition with immobilised ligand",5 µM,99%
CCC(=O)N[C@H]1CC[C@@H](C(=O)N(C)c2ccc(-c3nc4ccccc4o3)cc2)C1,"cell-free assay, competition with immobilised ligand",1 µM,100%
c1cnn2ncc(-c3ccnc(N4CCC45COC5)n3)c2c1,binding,1 µM,86%
O=C(NCC1CCOCC1)c1n[nH]cc1NC(=O)c1c(F)cccc1F,"binding, competition with immobilised ligand",1 µM,90%
O=C(NS(=O)(=O)c1ccc(NCC2CCOCC2)c([N+](=O)[O-])c1)c1ccc(N2CCN(Cc3ccc(C(F)(F)F)cc3-c3ccc(Cl)cc3)CC2)cc1Oc1cnc2[nH]ccc2c1,"cell-free assay, competition with immobilised ligand",1 µM,89%
C[C@@H](c1ccc(-n2cnc3c(N)ncnc32)cc1)N1CCc2nn(C)c(Cc3ccccc3)c2C1=O,"binding, competition with immobilised ligand",0.1 µM,62%
CN(CCCC(F)(F)F)c1nccc(-c2cnn3ncccc23)n1,binding,1 µM,83%
CCc1ccccc1C(=O)Nc1n[nH]c2c(C)c(F)c(C3C(C#N)=C(C)N(C)C(C)=C3C#N)cc12,"cell-free assay, competition with immobilised ligand",1 µM,100%
C[C@H]1CCN(c2nccc(-c3cnn4ncccc34)n2)C1,binding,1 µM,99%
COc1ncc2cc3ccccc3nc2c1C#N,"cell-free assay, competition with immobilised ligand",5 µM,100%
CCN1CCN(Cc2ccc(C(=O)Nc3ccc(C)c(Oc4ccc5c(c4)CC(=O)N5)c3)cc2C(F)(F)F)CC1,"binding, competition with immobilised ligand",1 µM,89%
N[C@@H]1CCN(c2nccc(-c3cnn4ncccc34)n2)C1,binding,1 µM,95%
O=C(NCCCN1CCOCC1)c1ccc(Nc2ncc(Cl)c(-c3ccc(Cl)s3)n2)cc1,"binding, competition with immobilised ligand",1 µM,100%
CN(C)c1nccc(-c2cnc3ncccn23)n1,binding,1 µM,91%
O=C(c1ccc(Nc2ncc(Cl)c(-c3cc4ccccc4s3)n2)cc1)N1CCC(N2CCCC2)CC1,"binding, competition with immobilised ligand",1 µM,100%
O=C(O)[C@@H]1[C@@H](Cn2nnc3ccccc3c2=O)CC[C@H]1C(=O)c1ccc(OCCC2CCOCC2)cc1,"cell-free assay, competition with immobilised ligand",1 µM,100%
COc1cnc(Nc2cccc(S(N)(=O)=O)c2)nc1N1CCN(c2ccccc2)C(=O)C1,"binding, competition with immobilised ligand",1 µM,100%
COc1ccc2c(c1)O[C@H](c1ccc(OC)c(OC)c1)C[C@@H]2NC(=O)C1(c2ccc3c(c2)OC(F)(F)O3)CC1,"cell-free assay, competition with immobilised ligand",1 µM,100%
CN(C)c1ncc(F)c(-c2cnn3ncccc23)n1,binding,1 µM,100%
